Assay outcomes: PubChem BioAssay, Broad Institute
Compounds with a hit are over-represented: about 2.8% of the library has one in this group of screens.
E-selectin induc: E-selectin induction in HUVECs, primary screen, imaging, HUVEC, immunofluorescence imaging, single point; 260,000 compounds, 0.37% hits; P16581; normalized: neutral wells 0, TNF-alpha wells 100; activation, % at 7.58 µM;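 active = mean E-selectin-positive cell signal at least 10% of the positive control, reached in at least 60% of replicates, without over 20% cell loss; inconclusive = no rule given, readout overlaps actives, possibly toxicity-flagged; inactive = the rest, including those meeting only one limit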
Target sequence (P16581 whole entry, looked up): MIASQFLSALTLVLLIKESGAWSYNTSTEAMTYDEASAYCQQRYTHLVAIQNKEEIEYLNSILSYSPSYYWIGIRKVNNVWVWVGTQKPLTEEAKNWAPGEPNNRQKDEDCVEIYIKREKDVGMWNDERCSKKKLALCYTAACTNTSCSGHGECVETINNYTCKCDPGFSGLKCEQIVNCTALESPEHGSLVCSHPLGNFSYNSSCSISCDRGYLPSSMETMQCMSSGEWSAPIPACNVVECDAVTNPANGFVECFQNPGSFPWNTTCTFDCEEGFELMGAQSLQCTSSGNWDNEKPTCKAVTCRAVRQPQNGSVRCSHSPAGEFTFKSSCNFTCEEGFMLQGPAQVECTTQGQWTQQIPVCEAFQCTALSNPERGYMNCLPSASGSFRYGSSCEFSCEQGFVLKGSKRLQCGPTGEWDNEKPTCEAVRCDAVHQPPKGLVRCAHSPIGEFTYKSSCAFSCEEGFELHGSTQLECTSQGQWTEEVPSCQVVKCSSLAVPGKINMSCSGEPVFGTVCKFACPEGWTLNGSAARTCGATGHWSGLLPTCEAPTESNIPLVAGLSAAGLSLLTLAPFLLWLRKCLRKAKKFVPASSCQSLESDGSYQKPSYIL
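Test system: HUVEC | Signal: Immunofluorescence imaging | Read-out: Percent E-selectin-positive cells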
SIRT5 inh: SIRT5 desuccinylase inhibitors, primary screen, biochemical, fluorescence imaging, single point, set 5. inhibition, % at 15 µM. 330,000 compounds, 1.1% hits. AID 652115, 2013. Purified SirT5, succinyl-peptide AMC, trypsin-coupled fluorescence. NAD-dependent protein deacylase sirtuin-5, mitochondrial (Homo sapiens), Q9NXA8; in the data active = inhibition above about 15%; inconclusive = no clear call, values can overlap the other calls
DENV2 CPE: inhibitors of DENV2 cytopathic effect, primary screen, cell-based, plate reader, single concentration. DENV2-infected cells, cytopathic effect rescue. CPE inhibition, % at 9.99 µM. 350,000 compounds, 1.7% hits. AID 651640, 2012; in the data active = CPE inhibition above about 20%, passing the limit was not always enough; inconclusive = no clear call, values can overlap the other calls; tested in BHK-21 cells
Numbers stand for hits; i = inactive; ? = inconclusive; nt = not tested or not shown; ! = not confirmed by another sample.

SMILES | E-selectin induc | SIRT5 inh | DENV2 CPE
COc1cc(CCCN2C(=O)C(=O)NC[C@@H]2Cc2ccc(O)cc2)cc(OC)c1OC | i | i | i
CO[C@@H]1CN(C)C(=O)c2ccc(NC(=O)CC(F)(F)F)cc2OC[C@H](C)N(S(=O)(=O)c2cn(C)cn2)C[C@H]1C | i | i | i
CN(C)C1(CNC(=O)C2CCN(S(=O)(=O)c3cc(Cl)ccc3Cl)CC2)CCCCC1 | 70 | i | i
C[C@H]1CN([C@@H](C)CO)C(=O)c2c(c3ccccc3n2C)-c2ccccc2CO[C@H]1CN(C)C(=O)Nc1ccc(-c2ccccc2)cc1 | i | i | i
NC(=O)[C@@H]1CCCN1C(=O)[C@H](CCc1ccccc1)NC(=O)[C@H]1O[C@@H](n2cnc3c(N)ncnc32)[C@H](O)[C@@H]1O | i | i | 39.9
C[C@@H]1CCCCO[C@@H](CN(C)S(=O)(=O)c2ccc(F)cc2)[C@H](C)CN([C@H](C)CO)C(=O)c2cc(NC(=O)Nc3ccc(C(F)(F)F)cc3)ccc2O1 | nt | 15.4 | i
Cc1noc(C)c1NC(=O)N(C)C[C@@H]1Oc2ccc(NC(=O)NC(C)C)cc2C(=O)N([C@@H](C)CO)C[C@H]1C | i | i | 44.8
COc1ccc(NC(=O)Nc2ccc3c(c2)C(=O)N([C@H](C)CO)C[C@H](C)[C@H](CN(C)Cc2ccccc2)O3)cc1 | i | i | i
COCC(=O)N1C[C@H](C)[C@@H](OC)CN(C)C(=O)c2ccc(NC(=O)NC(C)C)cc2OC[C@@H]1C | i | i | i
O=C(C[C@@H]1CC[C@@H]2[C@H](COC[C@H](O)CN2C(=O)Cc2ccccc2)O1)NC1CCCC1 | i | i | i
O=C(C[C@H]1C[C@H]2c3cc(NC(=O)c4cccnc4)ccc3O[C@H]2[C@H](CO)O1)NCc1ccccc1 | i | i | i
CCNC(=O)C[C@@H]1CC[C@@H]2[C@@H](COc3ccc(NC(=O)C4CCOCC4)cc3C(=O)N2C)O1 | i | i | i
Cc1ccc(S(=O)(=O)Nc2ccc3c(c2)C(=O)N([C@@H](C)CO)C[C@H](C)[C@H](CN(C)S(C)(=O)=O)OCCCC[C@@H](C)O3)cc1 | i | i | i
COc1cccc(NC(=O)N(C)C[C@H]2OCc3cn(nn3)CCCC(=O)N([C@H](C)CO)C[C@H]2C)c1 | i | nt | nt
CC1CN(CCOc2cccc(Oc3ccccc3)c2)CC(C)O1 (centres undefined) | nt | i | i
C[C@H]1CN([C@@H](C)CO)C(=O)c2cc(-c3ccncc3)cnc2O[C@H]1CN(C)C(=O)c1ccncc1 | i | 16.2 | i
CCOC(=O)[C@]12CCCC=C1N(CCC1=CCCCC1)C(=O)[C@H](CC(=O)NCc1ccc(OC)c(OC)c1)C2 | i | i | 38
COc1ccc(NC(=O)N(C)C[C@@H]2Oc3ccc(NC(=O)NC4CCCCC4)cc3CC(=O)N([C@H](C)CO)C[C@H]2C)cc1 | i | i | i
C[C@@H]1CN([C@H](C)CO)C(=O)Cc2cc(NC(=O)CCC(F)(F)F)ccc2O[C@@H]1CN(C)CC1CC1 | i | i | i
C[C@@H]1CCCCO[C@H](CN(C)C(=O)CCC(F)(F)F)[C@H](C)CN([C@H](C)CO)C(=O)c2cc(NS(=O)(=O)c3ccc(F)cc3)ccc2O1 | nt | i | i
C[C@H](O)C#Cc1ccc2c(c1)O[C@@H](CN(C)C(=O)c1ccccc1)[C@H](C)CN([C@@H](C)CO)S2(=O)=O | i | i | i
C[C@H](CO)N1C[C@H](C)[C@H](CN(C)Cc2ccccc2)Oc2ccc(NC(=O)CCN3CCOCC3)cc2CC1=O | i | i | i
C[C@@H]1CCCCO[C@H](CN(C)S(=O)(=O)c2ccccc2)[C@@H](C)CN([C@H](C)CO)C(=O)c2cc(NS(=O)(=O)c3ccc(F)cc3)ccc2O1 | i | i | i
CN(C)C(=O)C[C@H]1CC[C@@H]2[C@H](COc3ccc(NC(=O)c4ccc(F)c(F)c4)cc3C(=O)N2C)O1 | i | i | i
C[C@@H]1CCCCO[C@H](CN(C)C(=O)C2CCCCC2)[C@@H](C)CN([C@@H](C)CO)C(=O)c2cc(NC(=O)Nc3cccc4ccccc34)ccc2O1 | i | i | 26.2
CNC(=O)C[C@H]1CC[C@@H]2[C@H](COC[C@H](O)CN2Cc2ccc(Cl)c(Cl)c2)O1 | i | i | i
O=C(NC1CC1)C1=C[C@@H](C2CCCCC2)C[C@@H](OCCCCO)O1 | i | i | 39!
COc1ccc(C(C(=O)NCc2ccccc2)n2c(-c3ccncc3)nc3ccccc32)cc1 (centres undefined) | i | nt | 22
